In ChEMBL document CHEMBL3414514, “Synthesis and pharmacological evaluation of novel bisindole derivatives bearing oximes moiety: identification of novel proapoptotic agents” (Eur J Med Chem, 2015):
Active and inactive are the calls of the source. No cut-off for these calls is given here.

Tests used:
[1] = Cell cycle arrest in human T24 cells assessed as accumulation at G2 phase at 10 uM after 48 hrs by Rnase A/propidium iodide staining-based flow cytometry (reference value: 3.58%); type: functional; conditions: T-24
How it was run: (§1)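 T24 cells exposed to […] for 48 h, washed with ice-cold PBS, then fixed and permeabilized overnight in ice-cold 70% ethanol. RNase A (100 mg/mL) treatment at 37 C for 30 min, then PI staining (1 mg/mL) in the dark at 4 C for 30 min. Flow cytometry gave the percentage of cells in G1, S and G2 phase.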

T-24 [2] = assay: Induction of apoptosis in human T24 cells assessed as late apoptotic cells at 5 uM after 24 hrs by annexin-V-FITC/propidium iodide staining-based flow cytometry (reference value: 2.08%); type: functional
[3] = Induction of apoptosis in human T24 cells assessed as caspase-8 upregulation after 24 hrs by qRT-PCR analysis; type: functional, cell-based; conditions: T-24
How it was run: (§2)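 T24 cells treated at […] for 24 h before RNA extraction. SYBR Green qRT-PCR with 500 nM primers: 2 min at 50 C, 10 min at 95 C, then 40 cycles of 15 s at 95 C and 1 min at 60 C. Expression by the ΔCt method against actin, normalized to untreated cells; run in triplicate.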

T-24 [4] = assay: Induction of apoptosis in human T24 cells assessed as increase in caspase-9 protein expression at 20 uM after 6 to 24 hrs by Western blotting analysis; type: functional, cell-based
T-24 [5] = assay: Induction of apoptosis in human T24 cells assessed as increase in intracellular ROS level at 5 to 20 uM after 24 hrs by DCFH/DA staining-based fluorescence microscopic analysis; type: functional, cell-based
T-24 [6] = assay: Induction of apoptosis in human T24 cells assessed as cytochrome C accumulation in cytosol at 20 uM after 6 to 24 hrs by Western blotting analysis; type: functional, cell-based
T-24 [7] = assay: Induction of apoptosis in human T24 cells assessed as viable cells at 10 uM after 24 hrs by annexin-V-FITC/propidium iodide staining-based flow cytometry (reference value: 93.5%); type: functional; conditions: T-24, 24 h, read-out: Activity
[8] = Induction of apoptosis in human T24 cells assessed as caspase-9 upregulation at IC50 after 24 hrs by qRT-PCR analysis relative to control; type: functional, cell-based; conditions: T-24
[9] = Cell cycle arrest in human T24 cells assessed as accumulation at S phase at 10 uM after 48 hrs by Rnase A/propidium iodide staining-based flow cytometry (reference value: 62%); type: functional; conditions: T-24; how it was run: as §1
[10] = Induction of apoptosis in human T24 cells assessed as tp53 upregulation after 24 hrs by qRT-PCR analysis; type: functional, cell-based; conditions: T-24
T-24 [11] = assay: Induction of apoptosis in human T24 cells assessed as reduction in Bcl2 protein expression after 6 to 24 hrs by Western blotting analysis; type: functional, cell-based
How it was run: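 T24 cells exposed at 20 µM for 6, 12 and 24 h, then lysed in ice-cold RIPA with protease and phosphatase inhibitors. Protein was quantified by Bradford, and 30 µg per lane was run on 12% SDS-PAGE and transferred to PVDF. Membranes were blocked 2 h, probed with primary antibody at 4 °C overnight, then HRP secondary (1:2000) for 1 h, with chemiluminescent detection.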

[12] = Cell cycle arrest in human T24 cells assessed as increase in p53 level after 24 hrs by Western blotting analysis; type: functional, cell-based; conditions: T-24
How it was run: (§3)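 T24 cells treated at […] for 24 h and lysed in ice-cold RIPA buffer with protease inhibitors and NaF. Protein measured by Bradford; 30 micrograms per lane run on 12% SDS-PAGE and transferred to PVDF. Blocked 2 h at room temperature, primary antibody overnight at 4 C, HRP secondary (1:2000) 1 h, chemiluminescence detection.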

[13] = Cell cycle arrest in human T24 cells assessed as accumulation at G1 phase at 10 uM after 48 hrs by Rnase A/propidium iodide staining-based flow cytometry (reference value: 34.43%); type: functional; conditions: T-24; how it was run: as §1
[14] = Induction of apoptosis in human T24 cells assessed as cytC upregulation at IC50 after 24 hrs by qRT-PCR analysis relative to control; type: functional, cell-based; conditions: T-24
[15] = Induction of apoptosis in human T24 cells assessed as caspase-3 upregulation after 24 hrs by qRT-PCR analysis; type: functional, cell-based; conditions: T-24; how it was run: as §2
A549 = assay: Cytotoxicity against human A549 cells after 2 days by MTT assay; type: functional, cell-based; conditions: A549, 48 h
How it was run: (§4)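 Cells grown in medium with 10% heat-inactivated FBS at 37 C under 5% CO2. Compounds dissolved in medium with 1% DMSO; controls received 1% DMSO. After 2 days, MTT (10 mg/mL) added for 4 h, formazan dissolved in DMSO and absorbance read at 570/630 nm. Survival taken relative to negative control; IC50 by Bliss method (n = 5), at least three independent experiments.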

T-24 [16] = assay: Induction of apoptosis in human T24 cells assessed as membrane blebbing at 5 to 20 uM after 24 hrs by AO/EB staining-based fluorescence microscopic analysis relative to control; type: functional, cell-based
How it was run: (§5)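 T24 cells seeded at 5 × 10^4 cells/mL on cover slips. Medium was replaced with fresh medium containing 10% FBS and compound at 5, 10 or 20 µM for 24 h. Cover slips were inverted onto AO/EB stain and viewed by fluorescence microscopy. Live cells score uniform green, early apoptotic green-yellow, late apoptotic orange, and necrotic orange without condensed chromatin. Untreated cells served as control.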

NCI-H460 = assay: Cytotoxicity against human NCI-H460 cells after 2 days by MTT assay; type: functional, cell-based; conditions: NCI-H460, 48 h; how it was run: as §4
[17] = Cell cycle arrest in human T24 cells assessed as accumulation at S phase at 5 uM after 48 hrs by Rnase A/propidium iodide staining-based flow cytometry (reference value: 62%); type: functional; conditions: T-24; how it was run: as §1
T-24 [18] = assay: Induction of apoptosis in human T24 cells assessed as cell budding at 5 to 20 uM after 24 hrs by AO/EB staining-based fluorescence microscopic analysis relative to control; type: functional
[19] = Induction of apoptosis in human T24 cells assessed as Bcl2 upregulation after 24 hrs by qRT-PCR analysis; type: functional, cell-based; conditions: T-24; how it was run: as §2
T-24 [20] = assay: Induction of apoptosis in human T24 cells assessed as loss of mitochondrial membrane potential at 5 to 20 uM after 24 hrs by JC-1 staining-based fluorescence microscopic analysis relative to control; type: functional, cell-based
How it was run: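 T24 cells exposed 24 h at 5, 10 and 20 µM, then given an equal volume of JC-1 staining solution at 37 °C for 20 min and rinsed twice with PBS. Monomer (green, 515–545 nm) and aggregate (red, 570–600 nm) emissions were viewed by fluorescence microscopy. Depolarization was read as a rise in the green/red ratio against untreated control.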

HUVEC = assay: Cytotoxicity against human HUVEC cells after 2 days by MTT assay; type: cell-based; conditions: 48 h; how it was run: as §4
[21] = Cell cycle arrest in human T24 cells assessed as increase in p27 level after 24 hrs by Western blotting analysis; type: functional, cell-based; conditions: T-24; how it was run: as §3
T-24 [22] = assay: Induction of apoptosis in human T24 cells assessed as increase in caspase-7 protein expression at 20 uM after 6 to 24 hrs by Western blotting analysis; type: functional, cell-based
T-24 [23] = assay: Induction of apoptosis in human T24 cells assessed as pycnosis at 5 to 20 uM after 24 hrs by AO/EB staining-based fluorescence microscopic analysis relative to control; type: functional, cell-based; how it was run: as §5

Compound: COc1ccc2c(c1)/C(=N\O)C(c1c[nH]c3ccc(OC)cc13)=N2
- Activity [1]: 5.47%
- Activity (T-24 [2]): 6.03%
- Activity [3]: Dose-dependent effect
- Activity (T-24 [4]): Active
- Activity (T-24 [5]): Active
- Activity (T-24 [6]): Active
- viability at 10 µM (T-24 [7]): 79.9%
- fold change (FC) [8]: 27.1
- Activity [9]: 37.5%
- Activity [10]: Dose-dependent effect
- Activity (T-24 [11]): Dose-dependent effect
- Activity [12]: Dose-dependent effect
- Activity [13]: 57%
- fold change (FC) [14]: 8.09
- Activity [15]: Dose-dependent effect
- IC50 (A549): 6.09 µM
- Activity (T-24 [16]): Active
- IC50 (NCI-H460): 9.83 µM
- Activity [17]: 51.9%
- Activity (T-24 [18]): Active
- Activity [19]: Dose-dependent effect
- Activity (T-24 [20]): Active
- IC50 (HUVEC): > 100 µM
- Activity [21]: Dose-dependent effect
- Activity (T-24 [22]): Active
- Activity (T-24 [23]): Active
